Reference: ChEMBL document CHEMBL4819105, “Synthesis and activity of N-(5-hydroxy-3,4,6-trimethylpyridin-2-yl)acetamide analogues as anticolitis agents via dual inhibition of TNF-α- and IL-6-induced cell adhesions” (2021)
Calls of active or inactive are those of the source. No cut-off for these calls is given here.

How the values were obtained:
[1] = Inhibition of IL-6-induced cell adhesion in human U937 cells assessed as reduction in cell adhesion to HT-29 cells at 1 uM relative to control; format: functional; conditions: U-937
[2] = Inhibition of TNF-alpha-induced cell adhesion in human U937 cells assessed as reduction in cell adhesion to HT-29 cells at 1 uM relative to control; format: functional; conditions: U-937
[3] = Inhibition of TNF-alpha-induced cell adhesion in human U937 cells assessed as reduction in cell adhesion to HT-29 cells at 1000 uM relative to control; format: functional; conditions: U-937
[4] = Inhibition of IL-6-induced cell adhesion in human U937 cells assessed as reduction in cell adhesion to HT-29 cells at 1000 uM relative to control; format: functional; conditions: U-937
[5] = test system: Rattus norvegicus; test: Anti-colitis activity against TNBS-induced rat model of colitis assessed as increase in body weight at 1 mg/kg, po administered for 5 days and measured on day 5; format: functional, organism-based; conditions: time 5.0 day
Outline: (§1)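 Rat colitis induced by rectal TNBS. Test agents given orally once daily for 5 days. Read-outs are body weight, colon appearance (congestion, adhesion), and colon tissue weight/length. MPO in colon tissue was measured with an MPO assay kit. Groups were compared against mock control and vehicle-treated TNBS animals, with P < 0.05 taken as significant.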

[6] = test system: Rattus norvegicus; test: Anti-colitis activity against TNBS-induced rat model of colitis assessed as decrease in congestion at 1 mg/kg, po administered for 5 days and measured on day 5; format: functional, organism-based; conditions: time 5.0 day; outline: as §1
[7] = test system: Rattus norvegicus; test: Anti-colitis activity against TNBS-induced rat model of colitis assessed as decrease in adhesion at 1 mg/kg, po administered for 5 days and measured on day 5; format: functional, organism-based; conditions: time 5.0 day; outline: as §1
[8] = test system: Rattus norvegicus; test: Anti-colitis activity against TNBS-induced rat model of colitis assessed as increase in colon weight at 1 mg/kg, po administered for 5 days and measured on day 5; format: functional, organism-based; conditions: time 5.0 day; outline: as §1
[9] = test system: Rattus norvegicus; test: Anti-colitis activity against TNBS-induced rat model of colitis assessed as decrease in MPO level in colon at 1 mg/kg, po administered for 5 days and measured on day 5; format: functional, organism-based; conditions: time 5.0 day; outline: as §1
[10] = test system: Rattus norvegicus; test: Anti-colitis activity against TNBS-induced rat model of colitis assessed as increase in body weight at 1 mg/kg, po administered for 5 days and measured on day 5; conditions: time 5.0 day
[11] = test system: Rattus norvegicus; test: Anti-colitis activity against TNBS-induced rat model of colitis assessed as increase in body weight at 300 mg/kg, po administered for 5 days and measured on day 5; format: functional, organism-based; conditions: time 5.0 day; outline: as §1
[12] = test system: Rattus norvegicus; test: Anti-colitis activity against TNBS-induced rat model of colitis assessed as decrease in congestion at 300 mg/kg, po administered for 5 days and measured on day 5; format: functional, organism-based; conditions: time 5.0 day; outline: as §1
[13] = test system: Rattus norvegicus; test: Anti-colitis activity against TNBS-induced rat model of colitis assessed as decrease in adhesion at 300 mg/kg, po administered for 5 days and measured on day 5; format: functional, organism-based; conditions: time 5.0 day; outline: as §1
[14] = test system: Rattus norvegicus; test: Anti-colitis activity against TNBS-induced rat model of colitis assessed as increase in colon weight at 300 mg/kg, po administered for 5 days and measured on day 5; format: functional, organism-based; conditions: time 5.0 day; outline: as §1
[15] = test system: Rattus norvegicus; test: Anti-colitis activity against TNBS-induced rat model of colitis assessed as increase in colon length at 300 mg/kg, po administered for 5 days and measured on day 5; format: functional, organism-based; conditions: time 5.0 day; outline: as §1
[16] = test system: Rattus norvegicus; test: Anti-colitis activity against TNBS-induced rat model of colitis assessed as decrease in MPO level in colon at 300 mg/kg, po administered for 5 days and measured on day 5; format: functional, organism-based; conditions: time 5.0 day; outline: as §1
[17] = test system: Rattus norvegicus; test: Anti-colitis activity against TNBS-induced rat model of colitis assessed as increase in body weight administered po for 5 days and measured on day 5; format: functional, organism-based; conditions: dose 1-10 mg/kg, time 5.0 day; outline: as §1
[18] = test system: Rattus norvegicus; test: Anti-colitis activity against TNBS-induced rat model of colitis assessed as decrease in congestion at 1 to 10 mg/kg, po administered for 5 days and measured on day 5; format: functional, organism-based; conditions: dose 1-10 mg/kg, time 5.0 day; outline: as §1
[19] = test system: Rattus norvegicus; test: Anti-colitis activity against TNBS-induced rat model of colitis assessed as decrease in adhesion at 1 to 10 mg/kg, po administered for 5 days and measured on day 5; format: functional, organism-based; conditions: dose 1-10 mg/kg, time 5.0 day; outline: as §1
[20] = test system: Rattus norvegicus; test: Anti-colitis activity against TNBS-induced rat model of colitis assessed as increase in colon weight at 1 to 10 mg/kg, po administered for 5 days and measured on day 5; format: functional, organism-based; conditions: dose 1-10 mg/kg, time 5.0 day; outline: as §1
[21] = test system: Rattus norvegicus; test: Anti-colitis activity against TNBS-induced rat model of colitis assessed as increase in colon length at 1 to 10 mg/kg, po administered for 5 days and measured on day 5; format: functional, organism-based; conditions: dose 1-10 mg/kg, time 5.0 day; outline: as §1
[22] = test system: Rattus norvegicus; test: Anti-colitis activity against TNBS-induced rat model of colitis assessed as decrease in MPO level in colon at 1 to 10 mg/kg, po administered for 5 days and measured on day 5; format: functional, organism-based; conditions: dose 1-10 mg/kg, time 5.0 day; outline: as §1

| SMILES | inhibition at 1 µM [1] | inhibition at 1 µM [2] | further results |
| --- | --- | --- | --- |
| Cc1nc(NC(=O)CCCCl)c(C)c(C)c1O | 17.8% | – | – |
| Cc1nc(NC(=O)CCc2ccc(Cl)cc2Cl)c(C)c(C)c1O | 35.9% | 41.5% | – |
| CCCC(=O)Nc1nc(C)c(O)c(C)c1C | 17.5% | 10% | – |
| Cc1nc(NC(=O)CC(C)CC(C)(C)C)c(C)c(C)c1O (stereo not drawn) | 46.3% | – | – |
| Nc1ccc(O)c(C(=O)O)c1 [MESALAMINE] | – | – | inhibition at 1000 µM [3]: 9.9%; inhibition at 1000 µM [4]: 1.7% |
| Cc1nc(NC(=O)COc2ccccc2)c(C)c(C)c1O | 11.4% | 10.8% | – |
| CCCCCCCCCCCCCCCC(=O)Nc1nc(C)c(O)c(C)c1C | 17.4% | 31.7% | – |
| Cc1nc(NC(=O)Cc2ccccc2)c(C)c(C)c1O | 50.2% | 56.6% | – |
| CC(=O)OCC(=O)Nc1nc(C)c(O)c(C)c1C | 9.7% | 6.8% | – |
| Cc1nc(NC(=O)C(Cl)c2ccccc2)c(C)c(C)c1O (stereo not drawn) | 22.5% | 36.6% | – |
| Cc1ccccc1CCC(=O)Nc1nc(C)c(O)c(C)c1C | 12.9% | 20.2% | – |
| Cc1nc(NC(=O)Cc2ccc(F)cc2)c(C)c(C)c1O | 18.1% | 7.2% | – |
| Cc1nc(NC(=O)C(C)(C)C)c(C)c(C)c1O | 21.1% | – | – |
| Cc1nc(NC(=O)CCc2ccc(Cl)cc2)c(C)c(C)c1O | 20.8% | 30.6% | – |
| CCCCCCCC(=O)Nc1nc(C)c(O)c(C)c1C | 54.8% | 61.5% | – |
| Cc1nc(NC(=O)CCc2ccccc2)c(C)c(C)c1O | 69.6% | – | Activity [5]: Active; Activity [6]: Active; Activity [7]: Active; Activity [8]: Active; Activity [9]: Active; Activity [10]: Active |
| Cc1nc(NC(=O)C2CCCCC2)c(C)c(C)c1O | 56.7% | – | – |
| Cc1nc(NC(=O)CCc2ccccc2F)c(C)c(C)c1O | 18% | 13.9% | – |
| CCCCCCCCCCCC(=O)Nc1nc(C)c(O)c(C)c1C | 44.3% | – | – |
| Cc1nc(NC(=O)Cc2cccc(Br)c2)c(C)c(C)c1O | 9.2% | 6.2% | – |
| Cc1nc(NC(=O)C(C)C)c(C)c(C)c1O | 53.9% | 64.2% | – |
| Cc1nc(NC(=O)CCc2ccccc2Br)c(C)c(C)c1O | 22% | 35.3% | – |
| O=C(O)c1cc(/N=N/c2ccc(S(=O)(=O)Nc3ccccn3)cc2)ccc1O | – | – | Activity [11]: Active; Activity [12]: Active; Activity [13]: Active; Activity [14]: Active; Activity [15]: Active; Activity [16]: Active |
| Cc1nc(NC(=O)/C=C/c2ccccc2)c(C)c(C)c1O | 14.2% | 25.2% | – |
| CC(=O)Nc1nc(C)c(O)c(C)c1C | 47.2% | 56% | Activity [17]: Dose-Dependent Effect; Activity [18]: Active; Activity [19]: Active; Activity [20]: Active; Activity [21]: Active; Activity [22]: Active |
| Cc1nc(NC(=O)C2CCCC2)c(C)c(C)c1O | 34.8% | – | – |
| C=CCC(=O)Nc1nc(C)c(O)c(C)c1C | 21.3% | 31.9% | – |
| Cc1nc(NC(=O)C(Cl)Cl)c(C)c(C)c1O | 52.7% | – | – |
| C[C@@H]1CCN(C(=O)CC#N)C[C@@H]1N(C)c1ncnc2[nH]ccc12 [TOFACITINIB] | 58.6% | 49.1% | – |
| Cc1nc(NC(=O)CC(C)C)c(C)c(C)c1O | 48% | 52.3% | – |
